For assay [1], the system named is T-cell. The assay can be described thus: T-cell inhibitory potency relative to the IC50 of a(Cha)AAAKTAAAAa-NH2 iMHC class II DRB1*0101. The format is functional, Homo sapiens.
The subject of assay [2] is T-cell. The assay can be described thus: T-cell inhibitory potency relative to the IC50 of a(Cha)AAAKTAAAAa-NH2 in MHC class II DRB1*0401. It is filed as functional, Homo sapiens.
Assay [3] can be described thus: Mean relative potency is the ratio of potencies of 'Ac-(Cha)RAMASL-NH2' and compound, to inhibit MHC class II DRB1*0101. In a few lines:
(§1)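 Scintillation proximity competition assay. Test compounds competed against the radioligand, and bound counts were read by scintillation. Ac-(Cha)RAMASL-NH2 was run as standard competitor in every run. Potency is the ratio of standard IC50 to compound IC50.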

Assay [4] in a line: Mean relative potency is the ratio of potencies of 'Ac-(Cha)RAMASL-NH2' and compound, to inhibit MHC class II DRB1*0401. In short, it runs like this:
as §1

Assay [5] is described as follows: Mean relative potency is the ratio of potencies of 'Ac-(Cha)RAMASL-NH2' and compound, to inhibit MHC class II DRB1*0404. In short, it runs like this:
as §1

A short description of assay [6]: Mean relative potency is the ratio of potencies of 'Ac-(Cha)RAMASL-NH2' and compound to inhibit MHC class II DRB1*0101. In a few lines: as §1
Assay [7] in a line: Mean relative potency is the ratio of potencies of 'Ac-(Cha)RAMASL-NH2' and compound to inhibit MHC class II DRB1*0401. In a few lines: as §1
The next assay has as its target Cathepsin B (Bos taurus) (UniProt P07688). Kind of assay: Percent of original compound remaining with cathepsin B after incubation for 4 hrs was determined by HPLC.

Starred links: 1 amine or outer side, 2 acyl side, 3 side chain; linkers in the order of their positions; H or OH if unused. Non-standard residues stand in square brackets, D forms with d. Residues, ends and D or L forms follow the SMILES beside them. ξ: configuration not given here. Haic = O=C1[C@@H](N[*:1])CCc2cccc3c2N1[C@H](C(=O)[*:2])C3; X10 = O=C([C@H](Cc1ccc2c(c1)OCO2)N[*:1])[*:2]; X1 = O=C([C@@H]1C(c2ccccc2)CCN1[*:1])[*:2]; X4 = O=C([C@H](CC1CC2CCC1CC2)N[*:1])[*:2]; NMeR = CN[C@@H](CCCNC(=N)N)C(=O)O; NMePhg = CN[C@H](C(=O)O)c1ccccc1; Tic = O=C(O)[C@@H]1Cc2ccccc2CN1; Cha = N[C@@H](CC1CCCCC1)C(=O)O; NMeL = CN[C@@H](CC(C)C)C(=O)O; ξTle = CC(C)(C)C(N)C(=O)O; NMeA = CN[C@@H](C)C(=O)O; Nle = CCCC[C@H](N)C(=O)O; ξNMeA = CNC(C)C(=O)O

`CSCC[C@H](NC(=O)[C@H](c1ccccc1)N(C)C(=O)[C@H](CCCN=C(N)N)NC(=O)[C@H](CC1CCCCC1)NC(C)=O)C(=O)N[C@@H](C)C(=O)N[C@@H](CO)C(=O)N[C@H](C(N)=O)C(C)(C)C`: the T-cell inhibition is 5.37 in the assay with T-cell [1] and 3.2 with T-cell [2].
With `CSCC[C@H](NC(=O)[C@H](C)NC(=O)[C@H](CCCN=C(N)N)NC(=O)[C@H](CC1CCCCC1)NC(C)=O)C(N)=O` (Ac-[Cha]RAM-NH2), the Mean relative potency in assay [3] amounted to 0.05; in assay [4], 0.01; in assay [5], 0.005.
In the case of `CSCCC(NC(=O)[C@H]1Cc2ccccc2CN1C(=O)[C@H](CCCN=C(N)N)NC(=O)[C@H](CC1CCCCC1)NC(C)=O)C(=O)N(C)[C@@H](C)C(=O)N[C@@H](CO)C(=O)N(C)[C@@H](C)C(N)=O` (some centres not stated), the Mean relative potency in assay [6] was 0.89; in assay [7] it was 1.05. On Cathepsin B (Bos taurus), the % remaining came out at 99%.
On to `CC(=O)N[C@@H](CC1CCCCC1)C(=O)N[C@@H](CCCN=C(N)N)C(=O)N1Cc2ccccc2C[C@H]1C(=O)N[C@H]1CCc2cccc3c2N(C1=O)[C@H](C(=O)N[C@@H](CO)C(=O)N(C)[C@@H](C)C(N)=O)C3` (Ac-[Cha]R[Tic][Haic]S[NMeA]-NH2), for which the Mean relative potency in assay [6] worked out at 0.12; in assay [7], 0.27. In addition, the T-cell inhibition stood at 0.2 with T-cell [1] and 0.7 in the assay with T-cell [2]. Moreover, the % remaining on Cathepsin B (Bos taurus) amounted to 109%.
On to `CSCC[C@H](NC(=O)[C@H](C)NC(=O)[C@H](CCCN=C(N)N)NC(=O)[C@H](CC1CCCCC1)NC(C)=O)C(=O)N[C@H](C)C(N)=O`, for which the Mean relative potency in assay [3] stood at 0.25; in assay [4] it was 0.07; in assay [5] it was 0.03.
As for `CC(=O)N[C@@H](CC1CCCCC1)C(=O)N[C@@H](CCCN=C(N)N)C(=O)N(C)[C@@H](C)C(=O)N[C@H]1CCc2cccc3c2N(C1=O)[C@H](C(=O)N[C@@H](CO)C(=O)N(C)[C@@H](CC(C)C)C(N)=O)C3` (Ac-[Cha]R[NMeA][Haic]S[NMeL]-NH2), the Mean relative potency in assay [6] was 0.03; in assay [7] it was 0.18. Further, the figures for the T-cell inhibition in the assay with T-cell [1] and in the assay on T-cell [2] were less than 0.04 and 2.32, respectively. The % remaining at Cathepsin B (Bos taurus) worked out at 106%.
For `CSCC[C@H](NC(=O)[C@H](c1ccccc1)N(C)C(=O)[C@H](CCCN=C(N)N)NC(=O)[C@H](CC1CCCCC1)NC(C)=O)C(=O)N(C)[C@@H](C)C(=O)N[C@@H](CO)C(=O)N[C@H](C(N)=O)C(C)(C)C`, the results for the T-cell inhibition in the assay with T-cell [1] and in the assay on T-cell [2] were 7.8 and 2.5, respectively.
On to `CSCC[C@@H](NC(=O)[C@H]1Cc2ccccc2CN1C(=O)[C@H](CCCN=C(N)N)NC(=O)[C@H](CC1CCCCC1)NC(C)=O)C(=O)N1CCC(c2ccccc2)[C@@H]1C(=O)N[C@@H](CO)C(=O)N(C)[C@@H](C)C(N)=O` (some centres not stated), for which the Mean relative potency in assay [6] was 0.84; in assay [7], 0.63. The T-cell inhibition was found to be 6.9 in the assay on T-cell [1] and 4.6 in the assay with T-cell [2]. Further, the % remaining on Cathepsin B (Bos taurus) turned out to be 98%.
Turning to `CSCC[C@H](NC(=O)[C@@H]1Cc2ccccc2CN1C(=O)[C@H](CCCN=C(N)N)NC(=O)[C@H](CC1CCCCC1)NC(C)=O)C(=O)N(C)[C@@H](C)C(=O)N[C@@H](CO)C(=O)N(C)[C@@H](C)C(N)=O`, the T-cell inhibition is 0.86 in the assay on T-cell [1] and 1.5 with T-cell [2].
Turning to `CC(=O)N[C@@H](CC1CCCCC1)C(=O)N[C@@H](CCCN=C(N)N)C(=O)N(C)[C@H](C(=O)N[C@H]1CCc2cccc3c2N(C1=O)[C@H](C(=O)N[C@@H](CO)C(=O)N(C)[C@@H](CC(C)C)C(N)=O)C3)c1ccccc1` (Ac-[Cha]R[NMePhg][Haic]S[NMeL]-NH2), the Mean relative potency in assay [6] was 0.01; in assay [7], 0.11. The T-cell inhibition in the assay with T-cell [1] was determined as 0.1; in the assay on T-cell [2] it was 1. Moreover, the % remaining at Cathepsin B (Bos taurus) came out at 95%.
With `CSCC[C@H](NC(=O)[C@H](C)NC(=O)[C@H](CCCN=C(N)N)NC(=O)[C@H](CC1CCCCC1)NC(C)=O)C(=O)N[C@H](C)C(=O)N[C@@H](CO)C(=O)N(C)[C@@H](CC(C)C)C(N)=O`, the figures for the Mean relative potency in assay [3] and in assay [4] were 0.85 and 0.77, respectively. Besides, the % remaining on Cathepsin B (Bos taurus) was determined as 0%.
In the case of `CSCC[C@H](NC(=O)[C@@H](NC(=O)[C@H](CCCN=C(N)N)NC(=O)[C@H](CC1CCCCC1)NC(C)=O)C(C)(C)C)C(=O)N(C)[C@@H](C)C(=O)N[C@@H](CO)C(=O)N[C@H](C(N)=O)C(C)(C)C`, the T-cell inhibition with T-cell [1] turned out to be 2.9; with T-cell [2] it was 1.5.
As to `CC(=O)N[C@@H](CC1CCCCC1)C(=O)N[C@@H](CCCN=C(N)N)C(=O)N[C@@H](C)C(N)=O`, the Mean relative potency in assay [3], in assay [4] and in assay [5] was 0 in each case.
Turning to `CSCC[C@@H](NC(=O)[C@@H](c1ccccc1)N(C)C(=O)[C@H](CCCN=C(N)N)NC(=O)[C@H](CC1CCCCC1)NC(C)=O)C(=O)N(C)[C@@H](C)C(=O)N[C@@H](CO)C(=O)N[C@H](C(N)=O)C(C)(C)C`, the Mean relative potency in assay [6] worked out at 1.64; in assay [7], 1.27. In addition, at Cathepsin B (Bos taurus), the % remaining is 43%.
In the case of `CSCC[C@H](NC(=O)[C@H](C)N(C)C(=O)[C@H](CCCN=C(N)N)NC(=O)[C@H](CC1CCCCC1)NC(C)=O)C(=O)N1CCC(c2ccccc2)[C@H]1C(=O)N[C@@H](CO)C(=O)N(C)[C@@H](C)C(N)=O` (some centres not stated) (Ac-[Cha]R[NMeA]M[X1]S[NMeA]-NH2), the T-cell inhibition amounted to 3.7 with T-cell [1] and 1.2 with T-cell [2].
Take `CSCC[C@@H](NC(=O)[C@@H](c1ccccc1)N(C)C(=O)[C@H](CCCN=C(N)N)NC(=O)[C@H](CC1CCCCC1)NC(C)=O)C(=O)N[C@@H](C)C(=O)N[C@@H](CO)C(=O)N[C@H](C(N)=O)C(C)(C)C`: the Mean relative potency stood at 1.15 in assay [6] and 2.02 in assay [7]. The % remaining at Cathepsin B (Bos taurus) was 93%.
Turning to `CC(=O)N[C@@H](CC1CCCCC1)C(=O)N[C@@H](CCCN=C(N)N)C(=O)N(C)[C@H](C(=O)N[C@H]1CCc2cccc3c2N(C1=O)[C@H](C(=O)N[C@@H](CO)C(=O)NC(C(N)=O)C(C)(C)C)C3)c1ccccc1` (some centres not stated) (Ac-[Cha]R[NMePhg][Haic]S[ξTle]-NH2), the Mean relative potency in assay [6] is 0.06; in assay [7], 0.23. Also, the T-cell inhibition with T-cell [1] is recorded as 2.3; in the assay with T-cell [2] it was 3. Moreover, the % remaining on Cathepsin B (Bos taurus) stood at 126%.
As to `CSCC[C@H](NC(=O)[C@H](C)NC(=O)[C@H](CCCN=C(N)N)NC(=O)[C@H](CC1CC2CCC1CC2)NC(C)=O)C(=O)N[C@@H](C)C(=O)N[C@@H](CO)C(=O)N[C@@H](CC(C)C)C(N)=O` (some centres not stated) (Ac-[X4]RAMASL-NH2), the results for the Mean relative potency in assay [3] and in assay [4] were 0.68 and 1.22, respectively.
Take `CSCC[C@H](NC(=O)[C@H](C)NC(=O)[C@H](CCCN=C(N)N)NC(=O)[C@H](CC1CCCCC1)NC(C)=O)C(=O)N1CCC[C@@H]1C(=O)N[C@@H](CO)C(=O)N[C@@H](CC(C)C)C(N)=O`: the Mean relative potency in assay [3] came out at 1.37; in assay [4], 0.7.
`CSCC[C@H](NC(=O)[C@H](C)NC(=O)[C@H](CCCN=C(N)N)N(C)C(=O)[C@H](CC1CCCCC1)NC(C)=O)C(=O)N[C@@H](C)C(=O)N[C@@H](CO)C(=O)N[C@@H](CC(C)C)C(N)=O` (Ac-[Cha][NMeR]AMASL-NH2): the Mean relative potency in assay [3] and in assay [4] was 0.001 each time.
With `CSCC[C@H](NC(=O)[C@H](C)NC(=O)[C@H](CCCN=C(N)N)NC(=O)[C@H](Cc1ccc2c(c1)OCO2)NC(C)=O)C(=O)N[C@@H](C)C(=O)N[C@@H](CO)C(=O)N[C@@H](CC(C)C)C(N)=O` (Ac-[X10]RAMASL-NH2), the Mean relative potency in assay [3] was found to be 1.31; in assay [4] it was 1.65.
With `CCCC[C@H](NC(=O)[C@H](C)NC(=O)[C@H](CCCN=C(N)N)NC(=O)[C@H](CC1CCCCC1)NC(C)=O)C(=O)N[C@@H](C)C(=O)N[C@@H](CO)C(=O)N[C@@H](CC(C)C)C(N)=O` (Ac-[Cha]RA[Nle]ASL-NH2), the Mean relative potency in assay [3] was found to be 0.77; in assay [4], 0.4.
Take `CSCC[C@@H](NC(=O)[C@H](NC(=O)[C@H](CCCN=C(N)N)NC(=O)[C@H](CC1CCCCC1)NC(C)=O)C(C)(C)C)C(=O)N(C)[C@@H](C)C(=O)N[C@@H](CO)C(=O)N[C@H](C(N)=O)C(C)(C)C`: the Mean relative potency in assay [6] came to 0.29; in assay [7], 0.38. Besides, on Cathepsin B (Bos taurus), the % remaining turned out to be 97%.
Consider `CSCC[C@H](NC(=O)[C@H](C)NC(=O)[C@H](CCCN=C(N)N)NC(=O)[C@H](CC1CCCCC1)NC(C)=O)C(=O)N[C@H](C)C(=O)N[C@@H](CO)C(N)=O`, for which the Mean relative potency in assay [3] came to 0.34; in assay [4], 1.14; in assay [5] it was 0.32.
For the compound `CC(=O)N[C@@H](CC1CCCCC1)C(=O)N[C@@H](CCCN=C(N)N)C(=O)N(C)[C@H](C(=O)N[C@H]1CCc2cccc3c2N(C1=O)[C@H](C(=O)N[C@@H](CO)C(=O)N(C)C(C)C(N)=O)C3)c1ccccc1` (some centres not stated) (Ac-[Cha]R[NMePhg][Haic]S[ξNMeA]-NH2), the Mean relative potency in assay [6] stood at 0.01; in assay [7], 0.37. The results for the T-cell inhibition in the assay on T-cell [1] and in the assay on T-cell [2] were less than 0.2 and 4.6, respectively. For the same compound, the % remaining at Cathepsin B (Bos taurus) is 141%.

The values above are taken from ChEMBL document CHEMBL1133693, “Peptide and peptide mimetic inhibitors of antigen presentation by HLA-DR class II MHC molecules. Design, structure-activity relationships, and X-ray crystal structures” (J Med Chem, 2000).
